Bioassay records deposited in PubChem BioAssay by Sanford-Burnham Center for Chemical Genomics.
An excerpt weighted towards active compounds, which were near 1.5% of everything screened.
APJ ag: agonists of human apelin receptor APJ, primary screen, CHO-K1 cells, PathHunter beta-arrestin, luminescence; AID 2520, 2010; activation, % at 20 µM; P35414; 0% DMSO wells, 100% apelin; hit rate 0.11% among 330,000;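 active = activation more than six SD over the plate average, tested at 20 µM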
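system = engineered CHO-K1 APJ arrestin reporter cells | input = 1000 cells per well | timing = overnight seeding, 90 min compound at 25 °C, 1 h detection | measured by = enzyme-fragment complementation luminescence | read-out = beta-arrestin recruitment to APJ as agonist activity, luminescent signal | control set = negative DMSO alone, positive Apelin-13 at 10 nM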
APJ antagonist: antagonists of human apelin receptor APJ, primary screen, CHO-K1 cells, beta-arrestin complementation, luminescence | P35414 | inhibition, % at 20 µM | hit rate 0.32% among 330,000 | AID 2521, 2010;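 active = inhibition above about 40% at 20 µM, limit read from the data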;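 also: cells challenged with 10 nM apelin-13 agonist together with compound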
CCR6 antagonist: CCR6 receptor antagonists, primary screen, cell-based, CHO-K1, luminescence, beta-arrestin, uHTS; C-C chemokine receptor type 6 (Homo sapiens), P51684; CHO-K1 CCR6 PathHunter beta-arrestin, CCL20-stimulated; inhibition, % at 20 µM; hit rate 0.49% among 340,000; AID 493098, 2011;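 active = compounds whose inhibition of the agonist-driven luminescence signal at 20 µM reaches about 50%, limit read from the data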;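 also: cells stimulated with CCL20 at 14 nM final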
Target sequence (P51684 whole entry, looked up): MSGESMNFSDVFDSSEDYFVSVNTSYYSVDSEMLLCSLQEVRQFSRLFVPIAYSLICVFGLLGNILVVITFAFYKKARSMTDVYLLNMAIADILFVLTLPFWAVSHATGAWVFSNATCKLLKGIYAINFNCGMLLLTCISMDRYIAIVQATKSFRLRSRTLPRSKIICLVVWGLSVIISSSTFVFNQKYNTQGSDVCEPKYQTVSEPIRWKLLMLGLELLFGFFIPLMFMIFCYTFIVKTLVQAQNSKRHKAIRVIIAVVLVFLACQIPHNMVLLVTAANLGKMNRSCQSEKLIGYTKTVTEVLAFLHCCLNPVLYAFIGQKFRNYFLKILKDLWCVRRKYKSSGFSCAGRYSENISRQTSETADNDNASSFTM
EBI2 antag: EBI2 receptor antagonists, beta-arrestin recruitment, primary screen, cell-based, luminescence, 7a,25-OHC stimulation, uHTS; hit rate 0.81% among 360,000; G-protein coupled receptor 183 (Homo sapiens), P32249; 7a,25-OHC stimulated; inhibition, % at 5 µM; in the data active = inhibition above about 38%;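 also: enzyme fragment complementation signal reports receptor beta-arrestin coupling in cells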
CXCR6 inh: CXCR6 receptor inhibitors, primary screen, cell-based, beta-arrestin, luminescence, CHO-K1 PathHunter, 1536-well | C-X-C chemokine receptor type 6 (Homo sapiens), O00574 | inhibition, % at 20 µM | hit rate 0.36% among 360,000 | AID 602244, 2012; in the data active = inhibition above about 34%, passing the limit was not always enough;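 also: antagonist mode with CXCL16 agonist at 10 nM final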
Target sequence (O00574 whole entry, looked up): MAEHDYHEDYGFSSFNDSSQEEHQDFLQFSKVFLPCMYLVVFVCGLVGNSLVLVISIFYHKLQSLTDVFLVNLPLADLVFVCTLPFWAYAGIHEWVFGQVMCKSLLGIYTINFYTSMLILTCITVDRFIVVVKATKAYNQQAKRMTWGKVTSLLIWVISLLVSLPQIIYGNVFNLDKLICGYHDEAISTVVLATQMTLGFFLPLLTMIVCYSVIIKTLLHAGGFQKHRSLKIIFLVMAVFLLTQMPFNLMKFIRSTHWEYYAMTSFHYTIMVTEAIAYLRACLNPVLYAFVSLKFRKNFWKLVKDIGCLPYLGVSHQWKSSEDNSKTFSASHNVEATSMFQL
EBI2 conf: EBI2 antagonist hit retest, beta-arrestin, confirmation, cell-based, single concentration, luminescence, 7a,25-OHC stimulation; shares compounds with EBI2 antag; 7a,25-OHC antagonism; inhibition, % at 5 µM; hit rate 29% among 2,400;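 active = inhibition of at least 50%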
EBI2 agonist: EBI2 agonist activity of antagonist hits, confirmation, counter-screen for EBI2 antagonist project, cell-based, single concentration, agonist mode, luminescence | shares compounds with EBI2 antag | EBI2-expressing cells, 60 min; 0% vehicle, 100% 7α,25-dihydroxycholesterol control | activation, % at 5 µM | 2,400 tested, under 10 active | AID 652000, 2013;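 active = activation of at least 50%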
bGal cs: E. coli beta-galactosidase enzyme inhibition, confirmation, counter-screen for EBI2 antagonist project, biochemical, luminescence, single concentration; purified beta-galactosidase, luminescent Galacton Star, 15 min; AID 652176, 2013; hit rate 1% among 2,400; shares compounds with EBI2 antag; inhibition, % at 5 µM;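 active = replicate-average signal at least 3 plate SD below neutral wells, shown as high inhibition, flagging enzyme-inhibiting false positives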;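 also: higher means stronger loss of beta-gal luminescence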
Large screens that a line does not name were inactive (follow-up assays come after a bar, where shown).

COc1ccc(C(=O)/C=C/c2ccc(C)cc2)c(OC(=O)c2ccc([N+](=O)[O-])cc2)c1	EBI2 antag 82 | EBI2 conf inactive | EBI2 agonist inactive | bGal cs inactive
COc1cc(C2Nc3cc(C)c(C)cc3NC3=C2C(=O)CC(C)(C)C3)ccc1OC(C)=O (stereo not given)	none
CCn1c(N2CCN(C(=O)/C=C/c3ccccc3)CC2)nc2ccccc21	EBI2 antag 86.4 | EBI2 conf 56.2 | EBI2 agonist inactive | bGal cs inactive
CC1CC(C)CN(c2ncc3c(n2)CC(c2ccccc2Cl)CC3=O)C1 (stereo not given)	none
Clc1ccc(Nc2ccc(NCc3ccccc3)nn2)cc1	EBI2 antag 63 | EBI2 conf inactive | EBI2 agonist inactive | bGal cs inactive
COc1ccc(C2c3ccc(O)cc3Oc3ncn4nc(-c5cccnc5)nc4c32)cc1OC (stereo not given)	EBI2 antag 81 | EBI2 conf 55 | EBI2 agonist inactive | bGal cs inactive
Cc1cc(C(=O)c2ccccc2)cc(C)c1O	none (no result: APJ ag, APJ antagonist)
Cc1cccn2c(CN3CCCN(C=O)CC3)c(C(=O)N(C)CCc3ccccc3)nc12	none
COc1ccc(CNC(=O)C2CCN(C(=O)c3ccc(-c4ccccc4)cc3)CC2)cc1	EBI2 antag 68 | EBI2 conf inactive | EBI2 agonist inactive | bGal cs inactive
Cc1cc(C)nc(S/C=C/C(=O)c2ccc(F)cc2)n1	none (no result: CCR6 antagonist, EBI2 antag, CXCR6 inh)
CCOC1(/N=C(\C)NS(=O)(=O)c2ccc(Cl)cc2)C(C)=CC(=O)C=C1C	none
Cc1ccc(S(=O)(=O)N2[C@H](CC(=O)c3ccc(Cl)c(Cl)c3)OC[C@@H]2C)cc1	none (no result: APJ ag, APJ antagonist, CCR6 antagonist, CXCR6 inh)
Cn1nnc2c[n+](CC(=O)c3ccc4ccccc4c3)cc(Br)c21	EBI2 antag 66.3 | EBI2 conf 67.0 | EBI2 agonist inactive | bGal cs inactive
COc1ccc(-n2c(Cc3cccn3C)nnc2SCC(=O)N2CCCc3ccccc32)cc1	EBI2 antag 38 | EBI2 conf inactive | EBI2 agonist inactive | bGal cs inactive
COc1ccccc1N(CC(=O)NCCSCc1ccc(C)cc1)S(=O)(=O)c1ccccc1	none
O=C(Nc1ccc2c(c1)OCO2)N1CCN(C/C=C/c2ccccc2)CC1	EBI2 antag 44.8 | EBI2 conf inactive | EBI2 agonist inactive | bGal cs inactive
CCOC(=O)c1cnc2cc(Cl)c(OC)cc2c1NCC1CCCO1 (stereo not given)	EBI2 antag 41.4 | EBI2 conf inactive | EBI2 agonist inactive | bGal cs inactive
CCC(C)N1CCN(S(=O)(=O)Cc2ccccc2)CC1 (stereo not given)	none
Nc1c(Cl)cc2c(c1Br)Cc1ccccc1-2	none (no result: APJ ag, APJ antagonist)
CCOC(=O)Nc1ccc2c(c1)C(=NNC(=S)NC)c1ccccc1-2	none (no result: APJ ag, APJ antagonist, CCR6 antagonist)
COc1ccccc1/C=N/NC(=O)NC12CC3CC(CC(C3)C1)C2	EBI2 antag 47 | EBI2 conf inactive | EBI2 agonist inactive | bGal cs inactive
COc1ccc(CN(Cc2cccnc2)S(=O)(=O)c2ccc(-n3cnnn3)c(OC)c2)cc1	none
CCN(CC)c1ccc(S(=O)(=O)N2CCOCC2)cc1NC(=O)CNCc1cccc(Cl)c1	none (no result: APJ ag, APJ antagonist)
CC(C)Cc1nc2sc3c(NCc4ccco4)ncnc3c2c2c1COC(C)(C)C2	EBI2 antag 46.6 | EBI2 conf inactive | EBI2 agonist inactive | bGal cs inactive
CCCCn1nnnc1C(c1cc2ccccc2o1)N1CCN(C/C=C/c2ccccc2)CC1 (stereo not given)	EBI2 antag 61.9 (no result: APJ ag, APJ antagonist, CCR6 antagonist) | EBI2 conf inactive | EBI2 agonist inactive | bGal cs inactive
CC1CCN(C(=O)COC(=O)C23CC4CC(CC(O)(C4)C2)C3)CC1	none
Cc1ccc(S(=O)(=O)N2CCN(C(=O)c3ccc(-n4cncn4)c([N+](=O)[O-])c3)CC2)c(C)c1	EBI2 antag 64 (no result: APJ ag, APJ antagonist, CCR6 antagonist) | EBI2 conf inactive | EBI2 agonist inactive | bGal cs inactive
O=C1c2cccc(O)c2C(=O)c2c(O)cc(CO)cc21	none (no result: EBI2 antag, CXCR6 inh)
NC(=O)CSc1oc(-c2ccco2)nc1S(=O)(=O)c1ccc(Br)cc1	none
Cc1ccc([N+](=O)[O-])cc1N(CC(=O)Nc1ccc(S(=O)(=O)Nc2cccc(C(F)(F)F)c2)cc1)S(C)(=O)=O	EBI2 antag 84 | EBI2 conf 65 | EBI2 agonist inactive | bGal cs inactive
CC(C)c1ccccc1OCCNC(=O)c1cncc(Br)c1	EBI2 antag 47 | EBI2 conf inactive | EBI2 agonist inactive | bGal cs inactive
COc1ccc(OCC(=O)N2CCN(c3nnc(-c4ccc(C)cc4)c4ccccc34)CC2)cc1	EBI2 antag 96.1 | EBI2 conf 83.2 | EBI2 agonist inactive | bGal cs inactive
CN(C(=O)c1cccc(Nc2ccc(-c3ccc4c(c3)OCCO4)nn2)c1)C1CCCCC1	EBI2 antag 42 | EBI2 conf inactive | EBI2 agonist inactive | bGal cs inactive
COc1ccc(C)cc1NC(=O)COC(=O)C1CCN(C(=O)c2ccc(Cl)cc2)CC1	none
COc1ccc(OCC(=O)N2CCN(S(=O)(=O)c3ccccc3[N+](=O)[O-])CC2)cc1	EBI2 antag 83 | EBI2 conf 61 | EBI2 agonist inactive | bGal cs inactive
CCCn1c(CCNc2nc(-c3cccc(Br)c3)cs2)nc2ccccc21	none (no result: APJ ag, APJ antagonist)
OC[C@H]1O[C@H](c2nc(-c3nc(-c4cccs4)no3)cs2)C[C@@H]1O	none (no result: APJ ag, APJ antagonist, CCR6 antagonist)
O=C(Cn1ncc2c(=O)oc3ccccc3c21)N(Cc1ccco1)C1CCCCC1	EBI2 antag 56 | EBI2 conf inactive | EBI2 agonist inactive | bGal cs inactive
C/C(=N/NC(=O)c1ccncc1)C1=C(O)CC(C)(C)CC1=O	none
CC(C)c1cc(-c2cc(C(=O)NCc3ccccc3)on2)nc(NCC2CC2)n1	none
CN1C(=O)c2ccc(C(=O)Nc3ccc4c(c3)OCO4)cc2C1=O	EBI2 antag 44.8 | EBI2 conf inactive | EBI2 agonist inactive | bGal cs inactive
N#Cc1ccccc1NC(=O)CSC1=Nc2ccccc2C2CC=NN12 (stereo not given)	none
Cc1nc2ccc(C(=O)NCCCn3ccnc3)cn2c1N(C)CC1CCCCC1	none (no result: APJ ag, APJ antagonist, CCR6 antagonist)
